Reference: ChEMBL document CHEMBL4665726, “Development of a selective HDAC inhibitor aimed at reactivating the HIV latent reservoir” (Bioorg Med Chem Lett, 2020)

Experiments:
Histone deacetylase 1 = Histone deacetylase 1 (Homo sapiens, UniProt Q13547); assay: Inhibition of HDAC1 (unknown origin)
Histone deacetylase 8 = biological target: T1, Histone deacetylase 8 (Homo sapiens, UniProt Q9BY41); assay: Inhibition of HDAC8 (unknown origin)
T1 sequence (Q9BY41 whole entry): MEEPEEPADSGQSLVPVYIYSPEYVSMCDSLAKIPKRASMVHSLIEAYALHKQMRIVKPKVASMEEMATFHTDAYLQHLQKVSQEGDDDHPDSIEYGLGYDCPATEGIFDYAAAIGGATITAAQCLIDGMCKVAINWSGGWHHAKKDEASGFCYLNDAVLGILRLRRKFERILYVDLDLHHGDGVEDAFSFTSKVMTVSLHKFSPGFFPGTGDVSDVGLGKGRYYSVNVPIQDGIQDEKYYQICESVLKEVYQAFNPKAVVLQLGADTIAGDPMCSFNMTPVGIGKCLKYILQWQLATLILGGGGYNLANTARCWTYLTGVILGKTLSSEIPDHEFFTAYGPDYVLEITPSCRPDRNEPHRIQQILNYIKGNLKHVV

[1] = biological target: T2, Protein deacetylase HDAC6 (Homo sapiens, UniProt Q9UBN7); assay: Inhibition of HDAC6 (unknown origin)
T2 sequence (Q9UBN7 whole entry): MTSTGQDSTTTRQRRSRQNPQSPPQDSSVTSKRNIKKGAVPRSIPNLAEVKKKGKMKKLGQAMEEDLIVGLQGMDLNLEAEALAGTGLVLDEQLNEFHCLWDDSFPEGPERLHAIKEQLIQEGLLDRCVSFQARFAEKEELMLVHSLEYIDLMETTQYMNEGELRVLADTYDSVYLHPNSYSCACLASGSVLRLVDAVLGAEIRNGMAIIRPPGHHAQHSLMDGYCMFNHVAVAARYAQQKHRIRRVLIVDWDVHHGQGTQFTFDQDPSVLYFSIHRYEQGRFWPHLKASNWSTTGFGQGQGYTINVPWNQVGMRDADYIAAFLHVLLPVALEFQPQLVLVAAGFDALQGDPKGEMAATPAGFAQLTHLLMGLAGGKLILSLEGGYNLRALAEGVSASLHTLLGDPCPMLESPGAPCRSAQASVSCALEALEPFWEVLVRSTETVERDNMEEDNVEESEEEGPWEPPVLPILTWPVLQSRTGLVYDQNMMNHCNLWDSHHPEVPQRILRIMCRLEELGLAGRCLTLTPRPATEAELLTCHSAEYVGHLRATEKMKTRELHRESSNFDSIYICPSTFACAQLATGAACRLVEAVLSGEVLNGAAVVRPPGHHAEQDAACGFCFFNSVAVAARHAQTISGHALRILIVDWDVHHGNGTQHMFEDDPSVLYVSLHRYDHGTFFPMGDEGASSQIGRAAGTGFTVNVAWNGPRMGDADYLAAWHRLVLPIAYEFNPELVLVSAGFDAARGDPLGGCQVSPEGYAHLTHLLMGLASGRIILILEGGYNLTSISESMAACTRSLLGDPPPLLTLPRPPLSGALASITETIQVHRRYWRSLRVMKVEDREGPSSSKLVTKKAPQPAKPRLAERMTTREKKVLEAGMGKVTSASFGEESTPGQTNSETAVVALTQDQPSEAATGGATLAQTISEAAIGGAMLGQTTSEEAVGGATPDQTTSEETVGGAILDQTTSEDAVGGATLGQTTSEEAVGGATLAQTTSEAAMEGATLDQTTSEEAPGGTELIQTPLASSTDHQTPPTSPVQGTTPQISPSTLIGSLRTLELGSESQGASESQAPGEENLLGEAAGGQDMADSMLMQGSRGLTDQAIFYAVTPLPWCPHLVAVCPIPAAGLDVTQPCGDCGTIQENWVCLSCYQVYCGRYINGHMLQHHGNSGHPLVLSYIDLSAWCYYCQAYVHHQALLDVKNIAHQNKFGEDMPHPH

Histone deacetylase 3 = Histone deacetylase 3 (Homo sapiens, UniProt O15379); assay: Inhibition of HDAC3 (unknown origin)
Sequence of Histone deacetylase 3 (O15379 whole entry): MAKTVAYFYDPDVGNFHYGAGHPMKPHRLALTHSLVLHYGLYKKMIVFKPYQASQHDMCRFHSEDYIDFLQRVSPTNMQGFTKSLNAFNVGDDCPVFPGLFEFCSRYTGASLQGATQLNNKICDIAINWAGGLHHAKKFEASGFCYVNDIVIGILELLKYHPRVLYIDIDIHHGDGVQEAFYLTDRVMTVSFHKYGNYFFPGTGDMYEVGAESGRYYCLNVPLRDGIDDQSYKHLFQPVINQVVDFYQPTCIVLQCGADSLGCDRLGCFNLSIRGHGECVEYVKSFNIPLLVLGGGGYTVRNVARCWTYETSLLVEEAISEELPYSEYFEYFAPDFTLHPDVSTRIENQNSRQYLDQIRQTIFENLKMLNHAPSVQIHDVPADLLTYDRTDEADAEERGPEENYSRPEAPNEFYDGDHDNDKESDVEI

[2] = biological target: T3, Class 1 histone deacetylase (Homo sapiens, UniProt Q13547+O15379+Q92769+Q9BY41); assay: Inhibition of Class 1 HDAC in VSV-G-pseudotyped HIV infected human 2C4 cell Jurkat model assessed as reactivation of HIV latency in presence of 0.1% NHS by fluorescent reporter gene assay
Procedure, shortened: (§1)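 Latently infected Jurkat 2C4 cells (HIV latency model) were tested for reactivation of silenced provirus in parallel at two normal human serum levels: 0.1% and 5%. The paired runs gauge the potency shift from plasma protein binding.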

Histone deacetylase 2 = Histone deacetylase 2 (Homo sapiens, UniProt Q92769); assay: Inhibition of HDAC2 (unknown origin)
Sequence of Histone deacetylase 2 (Q92769 whole entry): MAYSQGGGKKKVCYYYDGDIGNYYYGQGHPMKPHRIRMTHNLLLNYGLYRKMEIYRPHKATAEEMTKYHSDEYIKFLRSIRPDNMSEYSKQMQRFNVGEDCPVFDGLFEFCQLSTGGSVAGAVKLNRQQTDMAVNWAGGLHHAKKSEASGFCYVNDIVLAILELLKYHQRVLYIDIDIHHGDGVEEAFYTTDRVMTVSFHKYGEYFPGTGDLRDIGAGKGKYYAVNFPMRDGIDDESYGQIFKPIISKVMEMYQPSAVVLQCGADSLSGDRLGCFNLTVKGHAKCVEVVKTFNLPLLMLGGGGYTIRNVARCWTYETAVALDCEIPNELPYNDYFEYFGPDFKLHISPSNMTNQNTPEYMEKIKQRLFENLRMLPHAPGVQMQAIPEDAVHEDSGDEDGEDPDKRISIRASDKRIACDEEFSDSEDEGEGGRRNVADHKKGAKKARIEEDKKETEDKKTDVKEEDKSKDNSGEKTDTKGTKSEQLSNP

[3] = biological target: T3, Class 1 histone deacetylase; assay: Inhibition of Class 1 HDAC in VSV-G-pseudotyped HIV infected human 2C4 cell Jurkat model assessed as reactivation of HIV latency in presence of 5% NHS by fluorescent reporter gene assay; procedure, shortened: as §1
[4] = Apparent permeability of the compound; format: ADME; conditions: not told
[5] = Half life in Wistar Han rat at 2 mg/kg, iv or 10 mg/kg, po; format: ADME, organism-based; conditions: in vivo
[6] = Unbound volume of distribution in Wistar Han rat at 2 mg/kg, iv or 10 mg/kg, po; format: ADME, organism-based; conditions: in vivo
[7] = Unbound clearance in Wistar Han rat at 2 mg/kg, iv or 10 mg/kg, po; format: ADME, organism-based; conditions: in vivo
[8] = Oral bioavailability in Wistar Han rat at 10 mg/kg; format: ADME, organism-based; conditions: in vivo

Sequence of Histone deacetylase 1 (Q13547 whole entry): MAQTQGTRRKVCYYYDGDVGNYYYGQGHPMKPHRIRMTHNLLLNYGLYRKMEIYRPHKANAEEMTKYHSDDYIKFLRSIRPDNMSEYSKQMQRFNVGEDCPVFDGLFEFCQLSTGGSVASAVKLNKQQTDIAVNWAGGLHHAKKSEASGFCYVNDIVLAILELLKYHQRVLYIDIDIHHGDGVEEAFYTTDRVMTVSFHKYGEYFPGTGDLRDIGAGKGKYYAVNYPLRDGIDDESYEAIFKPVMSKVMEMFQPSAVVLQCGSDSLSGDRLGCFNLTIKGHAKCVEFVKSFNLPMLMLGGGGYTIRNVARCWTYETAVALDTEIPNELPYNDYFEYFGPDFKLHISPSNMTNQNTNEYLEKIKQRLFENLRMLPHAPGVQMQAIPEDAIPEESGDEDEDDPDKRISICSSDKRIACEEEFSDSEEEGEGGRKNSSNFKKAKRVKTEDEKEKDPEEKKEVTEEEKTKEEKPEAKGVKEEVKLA

Row | SMILES | IC50 (Histone deacetylase 1) [nM] | IC50 (Histone deacetylase 8) [nM] | IC50 [1] [nM] | IC50 (Histone deacetylase 3) [nM] | EC50 [2] [nM] | IC50 (Histone deacetylase 2) [nM] | EC50 [3] [nM] | Papp [4] [×10⁻⁶ cm/s] | half-life [5] [h] | Vdu [6] [L/kg] | CL free [7] [mL/min/kg] | bioavailability [8] [%]
1 | CCC(=O)CCCCC[C@H](NC(=O)[C@H]1CC12CCN(C)CC2)c1[nH]c(-c2ccc(F)cc2F)nc1C#N | 35.2 | 20700 | 14800 | 18.9 | 1233 | 155 | 1260 |  |  |  |  | 
2 | CCC(=O)CCCCC[C@H](NC(=O)[C@H]1CC12CCN(C)CC2)c1[nH]c(-c2ccc(F)cc2)nc1C#N | 3.8 |  |  |  | 233 |  | 409 | 1.7 | 4 | 40 | 244 | 1
3 | CCC(=O)CCCCC[C@H](NC(=O)[C@H]1CC12CCN(C)CC2)c1[nH]c(-c2ccc(C(F)(F)F)cc2)nc1C#N | 3.7 | 19200 | 8250 | 1.9 | 107 | 15.6 | 175 |  |  |  |  | 
4 | CCC(=O)CCCCC[C@H](NC(=O)CN(C)C)c1[nH]c(-c2ccc(F)cc2)nc1C#N | 47.9 | 29500 | 43300 | 26.8 | 1605 | 219 | 3532 |  |  |  |  | 
5 | CCC(=O)CCCCC[C@H](NC(=O)c1ccon1)c1[nH]c(-c2ccc(F)cc2)nc1C#N | 35.6 | 16200 | > 45000 | 12.1 | 558 | 164 | 2726 |  |  |  |  | 
6 | CCC(=O)CCCCCC(NC(=O)c1cncs1)c1[nH]c(-c2ccccc2)nc1C(=O)NCCN(C)C (stereo not given) | 13.5 | 5340 | > 45000 | 4.5 | 1142 | 53.1 | 853 |  |  |  |  | 
7 | CCC(=O)CCCCC[C@H](NC(=O)[C@H]1CC12CCN(C)CC2)c1[nH]c(-c2ccc(F)cc2)nc1C(N)=O | 0.6 | 6800 | 17600 | 0.9 | 166 | 6.3 | 276 |  |  |  |  | 
8 | CCC(=O)CCCCC[C@H](NC(=O)[C@H]1CC12CCN(CC)CC2)c1[nH]c(-c2ccc(F)cc2)nc1C#N | 2.8 | 9370 | 23600 | 1.8 | 161 | 11.7 | 259 |  |  |  |  | 
9 | CCC(=O)CCCCC[C@H](NC(=O)[C@H]1CC12CCN(C)CC2)c1[nH]c(-c2ccc3nn(C)cc3c2)nc1C#N | 0.4 | 12400 | 9040 | 0.3 | 247 | 2.1 | 322 |  |  |  |  | 
10 | CCC(=O)CCCCC[C@H](NC(=O)[C@H]1CC12CCN(C)CC2)c1[nH]c(-c2cc3ccccc3nc2OC)nc1C#N | 97.9 | > 45000 | 8970 | 101 | 548 | 177 | 1351 |  |  |  |  | 
11 | CCC(=O)CCCCC[C@H](NC(=O)[C@H]1CC12CCN(C)CC2)c1[nH]c(-c2cccnc2OC)nc1C#N | 58.9 | 38100 | 17100 | 34.8 | 2112 | 229 | 1669 |  |  |  |  | 
12 | CCC(=O)CCCCC[C@H](NC(=O)[C@H]1CC12CCN(C)CC2)c1[nH]c(-c2ccccc2F)nc1C#N | 17 | 39600 | 22500 | 10.7 | 566 | 96 | 1162 |  |  |  |  | 
